The source of these data is ChEMBL document CHEMBL5335802, “Lead Optimization of the 5-Phenylpyrazolopyrimidinone NPD-2975 toward Compounds with Improved Antitrypanosomal Efficacy” (J Med Chem, 2024).

Data set [1] in a line: Cytotoxicity against human MRC5 cells incubated for 3 days by resazurin reagent fluorimetric analysis. The format is toxicity, cell-based.
In a further data set the test system is Plasmodium falciparum. In words: Antiplasmodial activity against Plasmodium falciparum assessed as inhibition of parasite growth incubated for 72 hrs by resazurin reagent fluorimetric analysis. The format is functional, organism-based.
The test system of data set [2] is Trypanosoma brucei. In words: Antitrypanosomal activity against Trypanosoma brucei assessed as inhibition of parasite growth incubated for 72 hrs by resazurin reagent fluorimetric analysis. The format is functional, organism-based.
Data set [3] can be described thus: Cytotoxicity against mouse Peritoneal macrophage cell incubated for 3 days by resazurin reagent fluorimetric analysis. The format is toxicity, cell-based. The conditions noted are these: peritoneal macrophages.
Data set [4] is described as follows: Metabolic stability in human liver microsomes assessed as drug metabolism in phase-I stage. The format is ADME, Microsome.
The nature of data set [5]: Metabolic stability in human liver microsomes assessed as parent compound remaining in phase-II metabolism measured after 1 hr. Conditions: read-out: Stability. The format is ADME, Microsome.
A short description of data set [6]: Metabolic stability in mouse liver microsomes assessed as parent compound remaining in phase-II metabolism measured after 1 hr. The format is ADME, Microsome. The conditions noted are these: read-out: Stability.
Data set [7] has as its system Trypanosoma brucei. In words: Antitrypanosomal activity against Trypanosoma brucei Squib 427 trypomastigotes infected in mouse model assessed as reduction in parasitemia at 25 mg/kg,po bid administrated for 5 consecutive days. The format is functional, organism-based. Summed up: (§1)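 Female Swiss mice (15-20 g), three per group, infected IP with 10^4 T. brucei Squib 427 trypomastigotes. Dosing PO b.i.d. for 5 days in PEG400; first dose 30 min before infection. Vehicle and suramin (10 mg/kg IP s.i.d., 5 days) controls. Parasitemia counted microscopically in tail-vein blood drops at several time points up to 63 dpi. Clinical or adverse effects observed.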

The subject of data set [8] is Trypanosoma brucei. In words: Antitrypanosomal activity against Trypanosoma brucei Squib 427 trypomastigotes infected in mouse model assessed as reduction in parasitemia at 50 mg/kg,po bid administrated for 5 consecutive days by microscopic analysis. The format is functional, organism-based. Summed up:
as §1

Data set [9] in a line: Toxicity in mouse infected with Trypanosoma brucei Squib 427 trypomastigotes assessed as animal death at 25 mg/kg,po bid administrated for 5 consecutive days. The format is organism-based. Conditions: in vivo. Summed up: (§2)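 Female Swiss mice (15-20 g), groups of three, infected IP with 10⁴ T. brucei Squib 427 trypomastigotes. Compound given PO b.i.d. for 5 days in PEG400 (formulated at 12.5 and 6.25 mg/mL, up to 100 μL/25 g body weight). First dose 30 min before infection. PEG400 vehicle control group included. Animals observed for clinical or adverse effects and survival; tail-vein parasitemia checked microscopically until 63 dpi.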

Data set [10] is described as follows: Toxicity in mouse infected with Trypanosoma brucei Squib 427 trypomastigotes assessed as animal death at 50 mg/kg,po bid administrated for 5 consecutive days measured after 60 days. The conditions noted are these: in vivo, 1440 h, time 60 day. The format is organism-based. A digest of the protocol:
as §2

Data set [11] deals with Trypanosoma brucei. Nature of the data set: Antitrypanosomal activity against Trypanosoma brucei Squib 427 trypomastigotes infected in mouse model assessed as reduction in parasite growth in blood at 25 mg/kg,po bid administrated for 5 consecutive days by SL-RNA qPCR assay. The format is functional, organism-based. A digest of the protocol:
(§3)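 Surviving mice from the acute infection model (PO b.i.d., 5 days, PEG400) tested by SL-RNA qPCR. Peripheral blood erythrocyte-lysed before RNA extraction. Mice sedated with ketamine/xylazine and perfused; fat, brain and spleen pieces held in RNAlater overnight at 4 °C. Activation 10 min 45 °C, 10 min 95 °C; 40 cycles 95/50/60 °C, 15 s each; melting curve. Eef2 qPCR confirmed RNA extraction.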

Data set [12] deals with Trypanosoma brucei. In words: Antitrypanosomal activity against Trypanosoma brucei Squib 427 trypomastigotes infected in mouse model assessed as reduction in parasite growth in blood at 50 mg/kg,po bid administrated for 5 consecutive days by SL-RNA qPCR assay. The format is functional, organism-based. Summed up:
as §3

The test system of data set [13] is Trypanosoma brucei. In words: Antitrypanosomal activity against Trypanosoma brucei Squib 427 trypomastigotes infected in mouse model assessed as reduction in parasite growth in spleen at 25 mg/kg,po bid administrated for 5 consecutive days by SL-RNA qPCR assay. The format is functional, organism-based. Summed up:
as §3

The test system of data set [14] is Trypanosoma brucei. Nature of the data set: Antitrypanosomal activity against Trypanosoma brucei Squib 427 trypomastigotes infected in mouse model assessed as reduction in parasite growth in spleen at 50 mg/kg,po bid administrated for 5 consecutive days by SL-RNA qPCR assay. The format is functional, organism-based. A digest of the protocol: as §3
In data set [15] the test system is Trypanosoma brucei. Nature of the data set: Antitrypanosomal activity against Trypanosoma brucei Squib 427 trypomastigotes infected in mouse model assessed as reduction in parasite growth in fat at 25 mg/kg,po bid administrated for 5 consecutive days by SL-RNA qPCR assay. The format is functional, organism-based. A digest of the protocol: as §3
The test system of data set [16] is Trypanosoma brucei. In words: Antitrypanosomal activity against Trypanosoma brucei Squib 427 trypomastigotes infected in mouse model assessed as reduction in parasite growth in fat at 50 mg/kg,po bid administrated for 5 consecutive days by SL-RNA qPCR assay. The format is functional, organism-based. A digest of the protocol: as §3
In data set [17] the test system is Trypanosoma brucei. Nature of the data set: Antitrypanosomal activity against Trypanosoma brucei Squib 427 trypomastigotes infected in mouse model assessed as reduction in parasite growth in brain at 25 mg/kg,po bid administrated for 5 consecutive days by SL-RNA qPCR assay. The format is functional, organism-based. Summed up: as §3
Data set [18] concerns Trypanosoma brucei. In words: Antitrypanosomal activity against Trypanosoma brucei Squib 427 trypomastigotes infected in mouse model assessed as reduction in parasite growth in brain at 50 mg/kg,po bid administrated for 5 consecutive days by SL-RNA qPCR assay. The format is functional, organism-based. Summed up:
as §3

Data set [19] in a line: Toxicity in mouse infected with Trypanosoma brucei Squib 427 trypomastigotes assessed as animal death at 10 mg/kg,po bid administrated for 5 consecutive days measured after 60 days. The format is organism-based. Conditions: in vivo, 1440 h, time 60 day.

Each structure is given as a SMILES string. The source made the active and inactive calls. The calls are words filed in the database; no cut-off is given here.

As for `CCn1nc(C(C)C)c2nc(-c3ccc(F)cc3)[nH]c(=O)c21`, the IC50 at 3 days in data set [1] is over 63.1 µM.

In the case of `CC(C)c1n[nH]c2c(=O)[nH]c(Cc3ccccc3)nc12`, the IC50 with Plasmodium falciparum was 1260 nM.

As to `COc1ccc(CCn2nc(C(C)C)c3nc(-c4ccc(F)cc4)[nH]c(=O)c32)cc1`, the IC50 with Trypanosoma brucei [2] (read-out: IC50) is 3200 nM; with Trypanosoma brucei [2] (read-out: pIC50 (converted)), 3160 nM. Moreover, in data set [1], the IC50 at 3 days is over 63.1 µM.

As for `CC(C)(C)c1n[nH]c2c(=O)[nH]c(-c3ccc(F)cc3)nc12`, the IC50 at 3 days in data set [1] and in data set [3] was over 63.1 µM in each case. In addition, in data set [4], the Stability result is recorded as “Stable”. The remaining at 1 h in data set [5] and in data set [6] was 69% throughout. In addition, the result with Trypanosoma brucei [7], with Trypanosoma brucei [8], with Trypanosoma brucei [11], in the data set on Trypanosoma brucei [12], in the data set on Trypanosoma brucei [13] and in the data set on Trypanosoma brucei [14] was Active. The result in the data set on Trypanosoma brucei [15], in the data set on Trypanosoma brucei [16], in the data set on Trypanosoma brucei [17] and with Trypanosoma brucei [18] was Active. The Activity entry in data set [9] and in [10] was “Non-Toxic” in each case.

Regarding `CC(C)c1n[nH]c2c(=O)[nH]c(-c3ccc(F)cc3)nc12`, the Stability result in data set [4] is reported as “Stable”. Moreover, the remaining at 1 h in [5] and in data set [6] was 69% in each case.

`CC(C)c1nn(CCC(N)=O)c2c(=O)[nH]c(-c3ccc(F)cc3)nc12`: the IC50 at 3 days in data set [1] was over 63.1 µM.

`CCc1n[nH]c2c(=O)[nH]c(-c3ccc(F)cc3)nc12` showed an IC50 at 3 days in data set [1] of over 63.1 µM.

`CCCn1nc(C(C)C)c2nc(-c3ccc(F)cc3)[nH]c(=O)c21` had an IC50 at 3 days in [1] of over 63.1 µM.

As to `CC(C)c1[nH]nc2c(=O)n(C)c(-c3ccc(F)cc3)nc12`, the IC50 at 3 days in data set [1] was over 63.1 µM.

Turning to `Cc1n[nH]c2c(=O)[nH]c(-c3ccc(F)cc3)nc12`, the IC50 at 3 days in data set [1] was over 63.1 µM.

Turning to `COCCn1nc(C(C)C)c2nc(-c3ccc(F)cc3)[nH]c(=O)c21`, in data set [1], the IC50 at 3 days is over 63.1 µM.

Molecule `CC(C)c1nn(CCO)c2c(=O)[nH]c(-c3ccc(F)cc3)nc12` showed an IC50 at 3 days in [1] of over 63.1 µM.

Regarding `CC(C)c1nn(C)c2c(=O)[nH]c(-c3ccc(F)cc3)nc12`, the IC50 in the data set with Trypanosoma brucei [2] (read-out: pIC50 (converted)) was 79.4 nM. In addition, the IC50 at 3 days in [1] was over 63.1 µM.

In the case of `O=c1[nH]c(-c2ccc(F)cc2)nc2c(-c3ccccc3)n[nH]c12`, in the data set on Trypanosoma brucei [2] (read-out: pIC50 (converted)), the IC50 is 50.1 nM. In data set [1], this molecule had an IC50 at 3 days of over 63.1 µM.

In the case of `CC(C)c1c2nc(-c3ccc(F)cc3)[nH]c(=O)c2nn1C`, the IC50 at 3 days in data set [1] was over 63.1 µM.

Regarding `O=c1[nH]c(-c2ccc(F)cc2)nc2c(C3CCCCC3)n[nH]c12`, in the data set on Trypanosoma brucei [2] (read-out: pIC50 (converted)), the IC50 was 39.8 nM. In data set [1], the IC50 at 3 days was over 63.1 µM.

Take `Cc1ccc(C(=O)Nc2ccc(S(=O)(=O)O)c3cc(S(=O)(=O)O)cc(S(=O)(=O)O)c23)cc1NC(=O)c1cccc(NC(=O)Nc2cccc(C(=O)Nc3cc(C(=O)Nc4ccc(S(=O)(=O)O)c5cc(S(=O)(=O)O)cc(S(=O)(=O)O)c45)ccc3C)c2)c1` [SURAMIN]: the Activity result in [19] is listed as “Non-Toxic”.

In the case of `O=c1[nH]c(-c2ccc(F)cc2)nc2c(C3CCCC3)n[nH]c12`, the IC50 at 3 days in [1] and in [3] was over 63.1 µM throughout. Moreover, the Stability entry in data set [4] is listed as “Stable”. Besides, the remaining at 1 h in data set [5] and in data set [6] was 69% throughout.

Turning to `CC(C)c1nn(C(C)C)c2c(=O)[nH]c(-c3ccc(F)cc3)nc12`, the IC50 at 3 days in data set [1] is over 63.1 µM.

`O=c1[nH]c(-c2ccc(F)cc2)nc2cn[nH]c12` had an IC50 at 3 days in data set [1] of over 63.1 µM.
